Compound activity (PubChem BioAssay)
Hits are enriched below; roughly 2.6% of the tested compounds scored in any of these assays.
miR-122 sensor: miR-122 inhibition in Huh7 cells. Huh7 miR-122 Renilla luciferase sensor, 48 h; neutral wells = 0, positive control = 100. activation (reporter increase), % at 12.5 µM. 0.3% of 340,000 active. AID 602342;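 active = mean replicate activation score at least 90 and every replicate individually at or above 90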;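 also: higher luciferase means less miR-122 activity so hits act as miR-122 inhibitors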
FN deposit inh: fibronectin deposition inhibition; AH1F fibroblasts, Alexa488-fibronectin deposition fluorescence, overnight; inhibition, % at 12.6 µM; 0.086% of 350,000 active;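 active = mean inhibition across replicates of 30% or more, regardless of how many single replicates reach that level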;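 also: positive control wells lacked labelled fibronectin entirely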
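Assay system: AH1F fibroblasts assembling fluorescent fibronectin matrix; Amount: 10000 AH1F cells per well; Buffer or medium: DMEM, 2% serum; Probe or stimulus: Alexa488-fibronectin, 24 nM final in well; Doses: single compound dose, delivered by pin transfer; Incubation: 1 h adhesion, overnight exposure; Measured by: fluorescence 485/525 nm; Read-out: fibronectin deposition inhibition.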
Ecoli rRNA inh: inhibitors of bacterial rRNA selective over humanized ribosomes. E. coli WT GFP vs humanized-ribosome RFP mutants, fluorescence, 24 h; active compounds read low; DMSO median 0, no signal -100. GFP signal change (wild-type ribosome), % (concentration not given with the values). 1.6% of 350,000 active. AID 720706;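 active = significant combined selectivity score with lowered wild-type GFP, culture density cut under 30%, mutant RFP and density less affected; inactive = any of these conditions unmet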
Vif inh: inhibitors of HIV Vif | HEK293T cells, Vif self-association by quenched fluorescence, imaging, 24 h | inhibition, % at 7.49 µM | 0.35% of 340,000 active | AID 602346; in the data active = inhibition above about 50%, passing the limit was not always enough
S100A4 inh HTS: inhibitors of human S100A4 binding to myosin IIA peptide. P26447. S100A4/TAMRA-MyoIIA peptide fluorescence polarization. inhibition, % at 10.7 µM. 0.14% of 360,000 active;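 active = mean inhibition of at least 70% across replicates, with every replicate also reaching that level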
Target sequence (P26447 whole entry, looked up): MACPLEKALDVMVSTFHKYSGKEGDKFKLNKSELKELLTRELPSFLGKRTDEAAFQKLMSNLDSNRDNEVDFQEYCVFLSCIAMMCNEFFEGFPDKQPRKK
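Material: S100A4 monomer protein | Medium: HEPES pH 7.2 with CaCl2, KCl, NaCl, DTT, Triton | Reagent: Labelled myosin peptide probe, 5 nM | Doses: One dose per compound | Times: 5 min incubation before reading | Benchmarks: Neutral control DMSO, positive control TFP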
HIV Env fusion: blocks HIV Env-driven cell-cell fusion | 1.1% of 360,000 active | HeLa-JRFL Env/CEM21 cell fusion, luciferase | inhibition, % at 12.3 µM;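 active = mean replicate inhibition score of at least 50 and every replicate individually at or above 50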;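 also: 0% = plate neutral controls and 100% = maraviroc near 300 nM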
Numbers without * were called inactive; [ ] = dose if it differs, or a comment.

Results for CNC[C@H]1Oc2ccc(NS(C)(=O)=O)cc2CC(=O)N([C@H](C)CO)C[C@@H]1C ?
miR-122 sensor: 4.8[16.7 µM]; Ecoli rRNA inh: 2.3; S100A4 inh HTS: 1.2; HIV Env fusion: 8.1[16.7 µM]

How did O=C(Nc1ccc(F)cc1)Nc1cc(OCC(F)(F)F)cc(OCC(F)(F)F)c1 do in these assays?
FN deposit inh: -1.5; Vif inh: -27.1; HIV Env fusion: 70.1*

What do the screens show for `Cn1c(-[n+]2c(-c3ccccc3)cc(-c3ccccc3)cc2-c2ccccc2)nc2c([N+](=O)[O-])cccc21`?
miR-122 sensor: 30.5; FN deposit inh: 5.2; Ecoli rRNA inh: -21.7*; Vif inh: 12.5; S100A4 inh HTS: -0.7; HIV Env fusion: 13.0

How did NC(=O)c1sc(=S)n(-c2ccc(Br)cc2)c1N do in these assays?
miR-122 sensor: 10.1; FN deposit inh: -8.1; Ecoli rRNA inh: -31.0*; Vif inh: -4.3; S100A4 inh HTS: -2.1; HIV Env fusion: -80.7

Results for O=C(Nc1ccc2c(c1)OCO2)N[C@@H]1CC[C@H](CCNC(=O)C2CCC2)O[C@@H]1CO ?
miR-122 sensor: 5.5[16.7 µM]; Ecoli rRNA inh: -3.1; S100A4 inh HTS: -4.6; HIV Env fusion: -1.2[16.7 µM]

Results for CCCCCN(C(=O)CCc1cn(CCCCC)c2ccccc12)c1ccc(Oc2cccnc2)cc1 ?
FN deposit inh: 13.8; Ecoli rRNA inh: 12.9; S100A4 inh HTS: -2.7; HIV Env fusion: 57.9*

What do the screens show for `Cc1cccc(C)c1OCC(O)CN1CCN(c2ccccc2)CC1` (stereo not given)?
miR-122 sensor: 0.3; Ecoli rRNA inh: -28.7*; Vif inh: 13.2; S100A4 inh HTS: 7.7; HIV Env fusion: 2.7

How did COc1ccc(/C=N\NC(=O)c2ccccc2F)cc1COc1ccc(F)cc1F do in these assays?
miR-122 sensor: 6.7; FN deposit inh: 7.9; Ecoli rRNA inh: -3.8; Vif inh: -7.6; S100A4 inh HTS: 1.7; HIV Env fusion: -12.6

Results for N#Cc1ccc(OCC(=O)N2CCN(S(=O)(=O)c3cccc(Cl)c3)CC2)cc1 ?
miR-122 sensor: -4.9; FN deposit inh: 0.4; S100A4 inh HTS: 1.9; HIV Env fusion: 0.4

What do the screens show for `CC(C)c1ccc(S(=O)(=O)Nc2ccc(SC(F)F)cc2)cc1`?
Vif inh: -6.9; HIV Env fusion: 25.1

How did C[C@H]1CN([C@@H](C)CO)C(=O)c2cccc(NC(=O)CCCCCC(=O)Nc3ccccc3N)c2O[C@H]1CN(C)Cc1ccc(C(F)(F)F)cc1 do in these assays?
FN deposit inh: 5.1; Ecoli rRNA inh: -1.7; S100A4 inh HTS: 6.8

Results for Cn1cc(C(=O)NCC(=O)Nc2ccccc2Br)cn1 ?
miR-122 sensor: -4.9; FN deposit inh: -0.2; Ecoli rRNA inh: 12.8; S100A4 inh HTS: -10.8

How did CCCCCCNS(=O)(=O)c1ccc(Cl)s1 do in these assays?
miR-122 sensor: 209.3*; FN deposit inh: 10.2; Vif inh: -18.1; HIV Env fusion: -13.8

Results for C[C@H]1CN([C@@H](C)CO)C(=O)c2cccc(NS(C)(=O)=O)c2O[C@@H]1CN(C)CC1CC1 ?
miR-122 sensor: 3.8[16.7 µM]; FN deposit inh: 0.0; Ecoli rRNA inh: 4.8; S100A4 inh HTS: 3.2; HIV Env fusion: 1.6[16.7 µM]

What do the screens show for `CC1(C(=O)N/N=C/c2ccc3c(c2)OCO3)CC1(Br)Br` (stereo not given)?
miR-122 sensor: 11.0; FN deposit inh: 3.0; Ecoli rRNA inh: -2.6; Vif inh: 18.2; S100A4 inh HTS: -2.3; HIV Env fusion: 103.5*

How did O=C(C[C@@H]1C[C@@H]2c3cc(NC(=O)C4CCC4)ccc3O[C@@H]2[C@@H](CO)O1)NCc1ccc2c(c1)OCO2 do in these assays?
miR-122 sensor: -3.4[16.7 µM]; FN deposit inh: 11.9; Ecoli rRNA inh: -0.8; S100A4 inh HTS: 4.6; HIV Env fusion: 78.5*[16.7 µM]

What do the screens show for `O=C(COc1ncnc2scc(-c3ccc(F)cc3)c12)NCc1ccco1`?
miR-122 sensor: -3.6; Vif inh: -1.3

Results for Cc1ccc(-c2nc(CSCC(=O)N3CCN(C(=O)c4ccco4)CC3)c(C)o2)cc1 ?
miR-122 sensor: -3.9; FN deposit inh: 5.7; Ecoli rRNA inh: 4.4; Vif inh: -2.7; S100A4 inh HTS: -1.7; HIV Env fusion: 0.1

How did C[C@@H]1CN([C@H](C)CO)C(=O)c2cccc(NC(=O)c3ccc(-c4nccs4)cc3)c2O[C@@H]1CN(C)C(=O)Nc1ccc(F)cc1 do in these assays?
miR-122 sensor: 39.3[16.7 µM]; FN deposit inh: 6.8; Ecoli rRNA inh: -7.9; S100A4 inh HTS: -4.7; HIV Env fusion: -140.6[16.7 µM]

How did Cc1ccc(NC(=O)CN(C)C(=O)Cn2ncc(Cl)c(Cl)c2=O)cc1 do in these assays?
miR-122 sensor: -70.6; FN deposit inh: 36.3*; Ecoli rRNA inh: 4.2; Vif inh: 9.8; S100A4 inh HTS: -13.2; HIV Env fusion: -53.1

Results for Cc1c(NC(=O)c2ccc(Cl)c([N+](=O)[O-])c2)cccc1-n1cnnn1 ?
miR-122 sensor: -3.9; FN deposit inh: 6.7; Ecoli rRNA inh: 27.6; Vif inh: 55.9*; S100A4 inh HTS: -4.1; HIV Env fusion: 22.4

What do the screens show for `C(=N\Nc1nc2ccccc2[nH]1)/c1cccc2nccnc12`?
miR-122 sensor: -21.5; FN deposit inh: 11.5; Ecoli rRNA inh: -31.4*; S100A4 inh HTS: -0.3; HIV Env fusion: 4.1

How did CCc1ccc(-c2cc(C(=O)N/N=C/c3ccccn3)[nH]n2)cc1 do in these assays?
FN deposit inh: 13.1; Ecoli rRNA inh: -25.4*; Vif inh: -2.1; S100A4 inh HTS: 1.3; HIV Env fusion: -0.3

How did COc1ccc(C)cc1NC(=O)CNc1ccccc1CN(C)C1CCCCC1 do in these assays?
miR-122 sensor: 3.6; Ecoli rRNA inh: -19.6; Vif inh: -9.6; S100A4 inh HTS: 1.6; HIV Env fusion: 19.7

How did O=C(CSc1nnc(-c2ccccc2)n1Cc1ccccc1)N1CCOCC1 do in these assays?
miR-122 sensor: 11.7; FN deposit inh: -16.5; Vif inh: -14.5; HIV Env fusion: -83.0

What do the screens show for `COc1ccc(Cc2nnc(Nc3ccccc3)s2)cc1Br`?
FN deposit inh: -5.0; Ecoli rRNA inh: -10.0; Vif inh: 107.3*; S100A4 inh HTS: 5.0; HIV Env fusion: 5.2

How did O=C(C1CCC1)N1CC(=O)N2[C@H](CO)[C@@H](c3ccc(C#Cc4cccc(F)c4)cc3)[C@H]2C1 do in these assays?
FN deposit inh: 15.6; Ecoli rRNA inh: -29.6

What do the screens show for `Cn1cc(/C=N/n2cnc3scc(-c4ccc(Cl)cc4)c3c2=O)c2ccccc21`?
miR-122 sensor: 76.9; FN deposit inh: 11.9; Vif inh: 54.1*; HIV Env fusion: -275.2

Results for COc1cc(NCc2ccccc2)c2ncn(C(C)C)c2c1 ?
miR-122 sensor: -1.6; FN deposit inh: 6.5; Ecoli rRNA inh: -22.6; Vif inh: -13.1; S100A4 inh HTS: 3.4

What do the screens show for `CCNS(=O)(=O)c1ccc(NS(=O)(=O)c2cc(C)ccc2C)cc1`?
miR-122 sensor: 113.5*; Vif inh: -8.5
